Results on one compound are retold here after ChEMBL document CHEMBL4342521 (J Med Chem, 2020).

The source made the active and inactive calls. The calls are words filed in the database; no cut-off is given here.

In series [1] the target is T1, Protein deacetylase HDAC6 (Homo sapiens, UniProt Q9UBN7).
T1 sequence (Q9UBN7 whole entry): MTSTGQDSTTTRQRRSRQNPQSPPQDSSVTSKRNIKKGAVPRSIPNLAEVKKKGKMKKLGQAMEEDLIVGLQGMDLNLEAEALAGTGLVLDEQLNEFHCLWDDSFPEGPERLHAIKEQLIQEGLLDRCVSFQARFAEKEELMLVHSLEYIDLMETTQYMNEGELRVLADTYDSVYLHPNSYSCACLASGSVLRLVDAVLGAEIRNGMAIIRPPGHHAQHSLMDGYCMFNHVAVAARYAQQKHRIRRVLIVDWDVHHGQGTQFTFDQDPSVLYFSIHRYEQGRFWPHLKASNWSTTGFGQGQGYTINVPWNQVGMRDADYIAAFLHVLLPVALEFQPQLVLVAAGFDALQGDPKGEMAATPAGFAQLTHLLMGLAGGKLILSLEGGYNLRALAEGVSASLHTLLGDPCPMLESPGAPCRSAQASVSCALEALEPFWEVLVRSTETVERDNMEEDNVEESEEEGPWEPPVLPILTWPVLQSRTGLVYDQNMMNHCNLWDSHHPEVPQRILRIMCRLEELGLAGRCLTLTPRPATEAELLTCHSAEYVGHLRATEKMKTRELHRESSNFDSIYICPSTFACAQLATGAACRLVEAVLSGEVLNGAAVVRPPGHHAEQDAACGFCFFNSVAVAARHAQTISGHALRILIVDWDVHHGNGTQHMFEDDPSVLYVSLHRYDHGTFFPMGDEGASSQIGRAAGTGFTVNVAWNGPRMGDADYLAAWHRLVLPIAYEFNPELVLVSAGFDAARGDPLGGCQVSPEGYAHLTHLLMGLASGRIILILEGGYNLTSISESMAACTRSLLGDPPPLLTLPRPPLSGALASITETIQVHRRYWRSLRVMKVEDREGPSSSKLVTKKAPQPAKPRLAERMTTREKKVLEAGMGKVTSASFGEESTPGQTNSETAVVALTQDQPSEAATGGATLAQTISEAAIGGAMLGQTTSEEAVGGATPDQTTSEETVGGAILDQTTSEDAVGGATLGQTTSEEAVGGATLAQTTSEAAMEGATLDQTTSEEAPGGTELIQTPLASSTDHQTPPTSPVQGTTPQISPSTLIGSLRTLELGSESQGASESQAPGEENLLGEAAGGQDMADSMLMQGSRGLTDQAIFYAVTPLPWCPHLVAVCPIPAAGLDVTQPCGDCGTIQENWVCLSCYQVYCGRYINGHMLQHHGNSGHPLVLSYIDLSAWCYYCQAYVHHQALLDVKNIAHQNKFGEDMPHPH
In words: Inhibition of recombinant HDAC6 (unknown origin) using Boc-Lys(acetyl)-AMC as substrate preincubated for 1 hr followed by substrate addition and measured after 2 hrs by fluorescence based micro plate reader analysis.

The target of series [2] is 72 kDa type IV collagenase (Homo sapiens) (UniProt P08253). Description: Inhibition of MMP-2 (unknown origin) at 10 to 50 uM incubated for 10 to 15 mins and measured after 2 hrs by fluorescence based assay. The essentials: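 MMP-2/MMP-9 in activation buffer with test agent (final 50 and 10 μM), 10–15 min incubation, then fluorogenic substrate added. Incubated 2 h at 37 °C; fluorescence read at 320/405 nm. Kit MMP inhibitor was the positive control.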

The subject of a further series is HOP-62. In words: Antiproliferative activity against human HOP62 cells assessed as reduction in cell viability after 48 hrs by CellTiter-Blue assay. The class given is functional. As to conditions: HOP-62, 48 h, read-out: LC50 (the source's name). The method, boiled down:
(§1)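 Cells grown in RPMI1640 with 10% FBS at 37 °C, 5% CO₂. 5,000–10,000 cells/well were pre-incubated overnight, and a time-zero CellTiter-Blue read was taken. Six 10-fold dilutions (top final 10 μM) were applied for 48 h, followed by 0.125 mg/mL CellTiter-Blue for 2–4 h. Resorufin fluorescence was read at ex 560/em 590 nm. […] Triplicates.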

A further series concerns COLO 205. Description: Antiproliferative activity against human COLO205 cells assessed as reduction in cell viability after 48 hrs by CellTiter-Blue assay. Format: functional. As to conditions: COLO 205, 48 h, read-out: LC50 (the source's name). The method, boiled down: as §1
Background: Resazurin is reduced to fluorescent resorufin, in cell work by metabolically active cells.

A further series concerns HT-29. Description: Antiproliferative activity against human HT-29 cells assessed as reduction in cell viability after 48 hrs by CellTiter-Blue assay. The class given is functional. As to conditions: HT-29, 48 h, read-out: LC50 (the source's name). The essentials: as §1
The next series has as its system ACHN. Description: Antiproliferative activity against human ACHN cells assessed as reduction in cell viability after 48 hrs by CellTiter-Blue assay. Format: functional. As to conditions: read-out: LC50 (the source's name). The essentials:
as §1

Another series relates to MDA-MB-231. Description: Antiproliferative activity against human MDA-MB-231 cells assessed as reduction in cell viability after 48 hrs by CellTiter-Blue assay. Format: functional. As to conditions: MDA-MB-231, 48 h, read-out: LC50 (the source's name). The method, boiled down: as §1
A further series has as its system Hs-578T. Description: Antiproliferative activity against human Hs 578T cells assessed as reduction in cell viability after 48 hrs by CellTiter-Blue assay. The class given is functional. As to conditions: read-out: LC50 (the source's name). The essentials: as §1
A further series deals with BT-549. Description: Antiproliferative activity against human BT549 cells assessed as reduction in cell viability after 48 hrs by CellTiter-Blue assay. Format: functional. As to conditions: BT-549, 48 h, read-out: LC50 (the source's name). The essentials:
as §1

In series [3] the test system is MV4-11. Description: Induction of apoptosis in human MV4-11 cells harboring wild type p53/FLT3-ITD mutant assessed as c-FLIP degradation at 50 to 200 nM after 24 hrs by Western blot analysis. Format: functional, cell-based. The method, boiled down: (§2)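 Cells (1,500,000 per well) grown 12 h, then drug-treated as specified. Lysed in RIPA buffer, sonicated, centrifuged, protein normalized by BCA. Run on 4–12% Bis-Tris gels in MES, transferred, probed overnight at 4 °C with primary antibodies at 1/1000. Actin served as reference for LC3-II quantitation.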
(In general: A western blot detects proteins with antibodies after separation by electrophoresis.)

The subject of series [4] is MV4-11. In words: Induction of autophagy in human MV4-11 cells harboring wild type p53/FLT3-ITD mutant assessed as LC-3 degradation at 50 to 200 nM after 24 hrs by Western blot analysis. Format: functional, cell-based. The essentials:
as §2

The subject of series [5] is HL-60. Description: Induction of autophagy in p53 null human HL60 cells harboring wild type FLT3 assessed as LC-3 degradation at 50 to 200 nM after 24 hrs by Western blot analysis. Format: functional, cell-based. The essentials:
as §2

Series [6] has as its system HL-60. Description: Effect on XIAP protein degradation in p53 null human HL60 cells harboring wild type FLT3 at 50 to 200 nM after 24 hrs by Western blot analysis. Format: functional, cell-based. The essentials:
as §2

Series [7] is described as follows: AUC (0 to infinity) in CD1 mouse at 5 mg/kg, iv after 24 hrs by LC-MS/MS analysis. Format: ADME, organism-based. Set-up: dose 5 mg/kg, route intravenous, time infinity. As to conditions: in vivo. The method, boiled down: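 Male CD-1 mice, fasted overnight, 3 per route; compound in PBS with 5% DMSO, iv bolus 5 mg/kg or oral gavage 20 mg/kg. Blood sampled at 5, 15, 30 min and 1–24 h. Plasma protein-precipitated with acetonitrile plus internal standard, quantified by LC-MS/MS (MRM). AUC by linear trapezoidal method; parameters by non-compartmental analysis.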

72 kDa type IV collagenase (Homo sapiens), sequence (P08253 110-660 limits assumed): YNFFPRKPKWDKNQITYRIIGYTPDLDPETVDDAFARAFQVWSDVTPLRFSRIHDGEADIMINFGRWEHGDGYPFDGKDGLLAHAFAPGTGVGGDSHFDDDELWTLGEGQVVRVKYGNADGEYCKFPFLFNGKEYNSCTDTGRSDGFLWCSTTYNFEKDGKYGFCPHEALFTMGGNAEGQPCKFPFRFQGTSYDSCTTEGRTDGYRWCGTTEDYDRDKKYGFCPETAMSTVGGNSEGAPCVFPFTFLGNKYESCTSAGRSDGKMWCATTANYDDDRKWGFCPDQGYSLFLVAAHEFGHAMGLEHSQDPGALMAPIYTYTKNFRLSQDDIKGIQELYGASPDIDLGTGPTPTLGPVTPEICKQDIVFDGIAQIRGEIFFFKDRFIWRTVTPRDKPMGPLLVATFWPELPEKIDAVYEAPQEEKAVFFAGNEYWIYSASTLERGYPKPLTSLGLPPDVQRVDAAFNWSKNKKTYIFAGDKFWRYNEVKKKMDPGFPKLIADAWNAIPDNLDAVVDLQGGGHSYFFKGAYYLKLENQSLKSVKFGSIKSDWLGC

In general, IC50 refers to the point on the concentration scale where inhibition reaches its midpoint. The term AUC denotes the area under the concentration-time curve, a measure of exposure. The low end stands for less exposure, the high end for more exposure. Regarding `CCCNNC(=O)/C=C/c1ccc(CNCCc2c(C)[nH]c3ccccc23)cc1.O=C(O)C(F)(F)F`, the 50% inhibitory concentration (IC50) in series [1] was above 50 µM. The inhibition entry in series [2] was “inactive”. Further, the CC50 with HOP-62 is above 10 µM; in the series with COLO 205, 0.66 µM; with HT-29 it was above 10 µM; with ACHN it was above 10 µM; in the series with MDA-MB-231 it was above 10 µM; in the series with Hs-578T, above 10 µM. In the series with BT-549, the CC50 was above 10 µM. Further, the outcome with MV4-11 [3], in the series on MV4-11 [4] and in the series on HL-60 [6] was Active. Besides, the outcome with HL-60 [5] was inactive. The AUC in [7] was found to be 334 ng·h/mL.
